# Shown are actives, neighbours in structure and some others; about 3.3% of the full set was active somewhere.
# m5-HT2A agonist: activates the mouse 5-HT2A serotonin receptor; P35363; CHO-K1 mHTR2A beta-arrestin complementation, luminescence; percent of 30 µM serotonin response; activation, % at 7.6 µM; 0.66% of 360,000 active; AID 624169;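 active means activation above a run cutoff, the mean activation of all tested compounds plus 3 SD, cut at about 14% in these data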;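 further: 0% = plate median of compound wells and 100% = 30 µM serotonin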
# sPLA2-III inh: Inhibits HGIII-sPLA2 liposome hydrolysis, primary screen; 0.56% of 370,000 active; inhibition, % at 12.2 µM; QFRET BODIPY PC-A2 liposome hydrolysis, fluorescence;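 active means inhibition above mean plus 3 SD of compounds lying within the high and low control bounds, cut at about 19% in these data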;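 further: 0% = median of test compound wells and 100% = no enzyme DMSO wells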
# Target sequence (Q9NZ20 whole entry, looked up): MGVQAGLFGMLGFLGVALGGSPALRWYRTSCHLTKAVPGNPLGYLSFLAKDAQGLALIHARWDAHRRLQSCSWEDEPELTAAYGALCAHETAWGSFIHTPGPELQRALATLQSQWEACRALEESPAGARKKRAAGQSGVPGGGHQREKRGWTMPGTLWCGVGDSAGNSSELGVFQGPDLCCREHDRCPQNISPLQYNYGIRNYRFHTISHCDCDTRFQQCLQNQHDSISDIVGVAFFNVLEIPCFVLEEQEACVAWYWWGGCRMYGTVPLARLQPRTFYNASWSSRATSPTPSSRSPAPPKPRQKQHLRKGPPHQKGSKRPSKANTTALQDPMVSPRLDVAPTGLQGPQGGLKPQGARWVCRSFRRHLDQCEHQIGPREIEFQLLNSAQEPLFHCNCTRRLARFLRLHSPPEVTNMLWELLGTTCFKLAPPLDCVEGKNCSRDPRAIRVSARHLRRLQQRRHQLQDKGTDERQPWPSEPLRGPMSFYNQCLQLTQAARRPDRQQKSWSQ
# Lipid droplet: modulators of hepatic lipid droplet formation. AML12 mouse hepatocytes, oleate lipid droplets, BODIPY imaging. inhibition, % at 6.5 µM. 0.4% of 240,000 active;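 active means lipid droplet intensity inhibited by at least 50%, with more than 500 cells counted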
#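 Technique: fluorescence imaging, 20x objective, two fields per well / Assay system: AML12 hepatocytes (mouse) / Measure: % inhibition of lipid droplet signal / Doses: 6.5 µM single-point dosing / Incubation: overnight exposure / Reagent: 100 µM oleic acid challenge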
# PfM18AAP inh: blocks P. falciparum M18 aspartyl aminopeptidase; recombinant PfM18AAP, H-Glu-NHMec fluorogenic cleavage; inhibition, % at 7.35 µM; 1.2% of 290,000 active; AID 1822;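 active means inhibition above the campaign mean inhibition over all tested compounds plus 3 SD, cut at about 28% in these data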;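 further: 0% = plate median of test compound wells and 100% = 2 mM ZnCl2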
# Arrestin-AP2 inh: human beta-arrestin and AP2 interaction inhibition; FITC-arrestin peptide / GST-AP2 beads, flow cytometry; AP2 beta2 appendage carries R879A mutation; 0.31% of 340,000 active; inhibition, % at 10 µM; AID 504490;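 active means inhibition above a set limit, near 3 SD of compounds lacking own fluorescence, cut at about 54% in these data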;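 further: plate controls were DMSO wells for no effect and 5 µM unlabelled arrestin peptide for full effect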
#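 Material – GST-tagged AP2 beta2-adaptin appendage (R879A) on 4 µm glutathione beads · Probe or stimulus – fluorescein-tagged arrestin peptide at 50 nM final · Timing – 12 min plus 1 h, RT · Detection – bead flow cytometry, FITC channel · Read-out basis – inhibition as reduced fluorescein signal on beads, percent · Medium – PBS plus Tween 20 (0.05%) and BSA (0.1%)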
# NRP1-CendR mod: alters CendR peptide binding to human NRP-1; FAM-RPARPAR peptide binding to NRP-1, fluorescence polarization; AID 602438; inhibition, % at 25 µM; O14786; 0.85% of 360,000 active;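 active means inhibition or corrected inhibition above about 18%, plus a signal ratio from 0.5 to 1.5, limit read from the data, passing the limit was not always enough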
# * hit, by the source's call; · = not tested or not shown.
SMILES,m5-HT2A agonist,sPLA2-III inh,Lipid droplet,PfM18AAP inh,Arrestin-AP2 inh,NRP1-CendR mod
[O-][N+](=C(c1ccccc1)c1ccccc1)c1ccccc1,-1,-3,·,·,-1,4
CCOC(=O)C(=CNc1ccc(N2CCCCC2)c(S(=O)(=O)Nc2ccccc2OC)c1)C(=O)OCC,-1,14,·,·,-2,36*
C#CCN1CC(N(C)CCOC(=O)c2ccc(OC)c(OC)c2)CS1(=O)=O (stereo not drawn),·,16,·,·,·,·
Cc1ccc(-n2c(Cn3c(C)nc4ccccc43)n[nH]c2=S)cc1,1,4,-5,33*,19,0
Cc1ccc(-c2csc(NC(=S)NC(=O)c3ccco3)n2)cc1,2,16,-2,-1,-5,-5
C=C1CCN(C(C(=O)OC)C(C)C)S(=O)(=O)c2ccc(F)cc21 (stereo not drawn),0,3,-1,·,11,28*
O=C(CCC(=O)Nc1ccccc1Cl)NNC(=S)Nc1ccccc1C(F)(F)F,-4,10,9,-4,4,7
CCCN(CC(=O)Nc1ccccc1C)C(=O)C1CCCN(C(=O)c2ccc(Cl)cc2)C1 (stereo not drawn),8,9,·,·,-13,19*
CCN1CCN(CC(=O)Nc2cccc(C)c2C)C(=O)C1=O,14,3,·,15,-4,21*
CCN(CC)c1ncnc2c1ncn2[C@H]1CN(Cc2ccc(-c3ccccc3)cc2)C[C@@H](CO)O1,3,-27,·,·,·,-9
Nc1nc(-c2cccs2)c(CC(=O)O)s1,1,0,21,10,22,-5
O=C(CN1C(=O)C2(OCCCO2)c2ccccc21)NCc1ccccc1Cl,·,2,·,·,·,·
O=C(NCc1ccccn1)C1CCN(C2CCN(Cc3cccc(F)c3)CC2)CC1,1,-3,·,·,·,23*
Cc1cc(C)n2c(SCC(O)=C(C#N)c3nc4ccccc4[nH]3)nnc2n1,6,2,·,·,43,-34
COC(=O)c1ccc2nc(-c3cccc(Cl)c3)c(Cc3ccccc3C(F)(F)F)n2c1,·,4,·,·,·,·
NC(=S)N=Nc1c(O)[nH]c2ccc(F)cc12,0,11,-6,4,6,13
CC(C)(C)n1nnnc1C(c1ccncc1)N1CCN(c2ccc(O)cc2)CC1 (stereo not drawn),1,3,7,30*,5,1
CCOC(=O)c1c(=O)n(O)c2ccc(OC)cc2[n+]1[O-],13,-1,-2,-8,0,25*
O=C(CC1(O)C(=O)Nc2cc(Cl)cc(Cl)c21)c1ccccc1O (stereo not drawn),1,-9,-4,4,-8,43*
O=c1cc(-c2ccc(O)cc2)oc2cc(O)c([C@@H]3O[C@H](CO)[C@@H](O)[C@H](O)[C@H]3O)c(O)c12,-6,7,·,·,-3,0
O=C(O)c1cccc(N/N=C/c2cn(-c3ccccc3)nc2-c2cccs2)c1,3,-16,-1,31*,-7,-30
COc1cccc(NC(=S)Nc2ccc(O)cc2)c1,4,6,8,35*,-6,18
COc1ccc(/C(C#N)=C/c2cccnc2)cc1,-11,-3,2,0,10,19*
Cc1c(Br)c(O)c(Br)c(O)c1/C=N/n1c(-c2ccccc2)n[nH]c1=S,2,·,3,29*,35,-56
O=C(NCCC1=CCCCC1)c1ccc(=O)oc1,-3,6,·,-4,4,51*
SMILES,m5-HT2A agonist,sPLA2-III inh,Lipid droplet,PfM18AAP inh,Arrestin-AP2 inh,NRP1-CendR mod
Cc1ccccc1CN1CCCCC(NC(=O)c2ccccc2C)C1=O (stereo not drawn),·,-1,·,·,·,·
COc1ccc2c(c1)OC[C@H]1[C@H]2N2C(=O)CN(CC3CCCO3)C(=O)[C@@]2(C)[C@H]1c1ccccc1 (stereo partly drawn),3,-5,·,·,5,26*
COC(=O)c1sccc1NC(=O)c1ccnn1C,-6,5,-2,-9,-7,25*
COc1ccc(CCC(=O)Nc2c(-c3ccc(N(C)C)cc3)[nH][nH]c2=O)cc1,16*,12,·,·,·,14
O=C(Nc1ccc(Br)cc1)OCCN1CCCC12CCC(c1ccccc1)CC2 (stereo not drawn),·,-8,·,·,·,·
CN1CCCCC(NC(=O)c2c(F)cccc2F)C1=O (stereo not drawn),·,4,·,·,·,·
Cc1ccc(S(=O)(=O)NNC(=O)c2ccncc2)cc1,0,7,-1,11,0,16

# Screening data: PubChem, several laboratories
